The test system of data set [1] is Human alphaherpesvirus 1. Briefly: Antiviral activity against HSV1 KOS ATCC VR1493 infected in African green monkey Vero cells assessed as reduction in EGFP-positive cells at 10 uM treated at 2 hrs post infection measured 24 hrs post infection by flow cytometric analysis relative to control. It counts as functional. Put shortly:
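Vero cells infected with EGFP-expressing HSV-1 at MOI 1, then given medium with 10 μM test agent (DMSO vehicle) at 2 hpi. Percentage of EGFP+ cells read by flow cytometry at 24 hpi against untreated infected cultures. Mean of three independent experiments, SD.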

Data set [2] deals with Human alphaherpesvirus 1. Description: Antiviral activity against HSV1 KOS ATCC VR1493 infected in African green monkey Vero cells assessed as reduction in virus yield at 10 uM treated at 2 hrs post infection measured 48 hrs post infection by flow cytometric analysis relative to control. Format: functional, organism-based.
The subject of data set [3] is Human alphaherpesvirus 1. Briefly: Antiviral activity against HSV1 KOS ATCC VR1493 infected in human iPSC cells assessed as reduction in EGFP-positive cells at 10 uM treated at 2 hrs post infection measured 24 hrs post infection by flow cytometric analysis relative to control. It counts as functional. In a few lines: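 Human iPSC-derived neurons infected with engineered EGFP HSV-1 at MOI 0.3 and treated with 10 μM at 2 hpi (DMSO vehicle). Percentage of EGFP+ cells measured by flow cytometry at 24 hpi relative to untreated infected cultures. Average of three independent experiments, SD.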

Data set [4] relates to Human alphaherpesvirus 1. Description: Antiviral activity against HSV1 KOS ATCC VR1493 infected in human iPSC cells assessed as reduction in virus yield at 10 uM treated at 2 hrs post infection measured 48 hrs post infection by flow cytometric analysis relative to control. It counts as functional, organism-based.
Data set [5] concerns Human alphaherpesvirus 1. Description: Antiviral activity against HSV1 KOS ATCC VR1493 infected in human iPSC cells assessed as viral DNA replication at 10 uM measured 24 hrs post infection by FISH analysis. Format: functional, organism-based. In a few lines:
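HSV-1-infected iPSC-neurons (MOI 0.3), treated with 10 μM at 2 hpi. Fluorescent in situ hybridisation with HSV-1 DNA probe to detect viral DNA replication at 24 hpi.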

The subject of data set [6] is Human alphaherpesvirus 1. Briefly: Antiviral activity against HSV1 KOS ATCC VR1493 infected in human iPSC cells assessed as reduction in viral DNA copy at 10 uM measured 24 hrs post infection by RT-qPCR analysis relative to control. Format: functional. In a few lines: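 iPSC-neurons infected with HSV-1 (MOI 0.3) and treated with 10 μM at 2 hpi. DNA extracted at 24 hpi. Viral DNA copy number measured by qPCR relative to infected untreated cells.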

Data set [7] concerns Human alphaherpesvirus 1. Briefly: Antiviral activity against HSV1 KOS ATCC VR1493 infected in human iPSC cells assessed as reduction in expression of ICP4 gene at 10 uM measured 24 hrs post infection by RT-qPCR analysis. Format: functional, organism-based. Put shortly:
(§1)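 iPSC-neurons infected with HSV-1 (MOI 0.3) and treated with 10 μM at 2 hpi. RT-qPCR of ICP4 and viral DNA polymerase transcripts at 24 hpi.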

Data set [8] concerns Human alphaherpesvirus 1. Briefly: Antiviral activity against HSV1 KOS ATCC VR1493 infected in human iPSC cells assessed as reduction in expression of DNA polymerase gene at 10 uM measured 24 hrs post infection by RT-qPCR analysis. Format: functional, organism-based. In a few lines: as §1
A short description of data set [9]: Cytotoxicity against human iPSC cells assessed as cell viability at 0.1 to 50 uM after 24 to 48 hrs by live/dead fixable viability dye-based flow cytometric analysis. In a few lines:
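Viability of iPSC-neurons exposed to test agent over 100 nM to 50 μM.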

For data set [10], the system named is Human alphaherpesvirus 3. Description: Antiviral activity against VZV infected in human ARPE19 cells at 10 uM treated at 2 hrs post infection measured 48 hrs post infection by luciferase assay relative to control. Format: functional. In a few lines: (§2)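 ARPE-19 retinal pigment epithelial cells infected with VZV carrying luciferase under the late ORF9 promoter at 1000 PFU/well. Compound added 2 hpi. Luciferase counts per second read at 48 hpi.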

The test system of data set [11] is Human alphaherpesvirus 3. Briefly: Antiviral activity against VZV infected in human ARPE19 cells treated at 2 hrs post infection measured 48 hrs post infection by luciferase assay. Format: functional, organism-based. The following applies: Human alphaherpesvirus 3, ARPE-19. Put shortly:
as §2

A short description of data set [12]: Cytotoxicity against human ARPE19 cells assessed as cell viability at 0.1 to 50 uM after 24 to 48 hrs by live/dead fixable viability dye-based flow cytometric analysis. The following applies: arpe-19, 50 µM.
Data set [13] has as its system Human alphaherpesvirus 1. Briefly: Induction of sodium butyrate-induced reactivation of HSV1 KOS ATCC VR1493 infected in human iPSC cells assessed as increase in EGFP-positive cells at 10 uM measured after 5 days of withdrawal by flow cytometric analysis relative to 5BVdU/IFN-alpha-treated cells. Format: functional.
The subject of data set [14] is Human alphaherpesvirus 1. Briefly: Induction of sodium butyrate-induced reactivation of HSV1 KOS ATCC VR1493 infected in human iPSC cells assessed as increase in EGFP-positive cells at 10 uM measured after 5 days of withdrawal in presence of IFN-alpha by flow cytometric analysis relative to 5BVdU/[…]-treated cells. Format: functional.
The test system of data set [15] is Human alphaherpesvirus 1. Description: Induction of sodium butyrate-induced reactivation of HSV1 KOS ATCC VR1493 infected in human iPSC cells assessed as decrease in EGFP MFI at 10 uM measured after 5 days of withdrawal relative to 5BVdU/IFN-alpha-treated cells. It counts as functional.
The subject of data set [16] is Human alphaherpesvirus 1. Description: Induction of sodium butyrate-induced reactivation of HSV1 KOS ATCC VR1493 infected in human iPSC cells assessed as decrease in EGFP MFI at 10 uM measured after 5 days of withdrawal in presence of IFN-alpha relative to 5BVdU/IFN-alpha-treated cells. It counts as functional.
The subject of data set [17] is Human alphaherpesvirus 1. Description: Induction of sodium butyrate-induced reactivation of HSV1 KOS ATCC VR1493 infected in human iPSC cells assessed as reduction in EGFP/RFP-positive cells at 10 uM measured after 5 days of withdrawal by flow cytometric analysis relative to 5BVdU/[…]-treated cells. Format: functional, organism-based.
In data set [18] the test system is Human alphaherpesvirus 1. Briefly: Induction of sodium butyrate-induced reactivation of HSV1 KOS ATCC VR1493 infected in human iPSC cells assessed as reduction in EGFP/RFP-positive cells at 10 uM measured after 5 days of withdrawal in presence of IFN-alpha by flow cytometric analysis relative to 5BVdU/[…]-treated cells. It counts as functional, organism-based.

The test system of data set [19] is Human alphaherpesvirus 1. Briefly: Induction of sodium butyrate-induced reactivation of HSV1 KOS ATCC VR1493 infected in human iPSC cells assessed as decrease in EGFP/RFP MFI at 10 uM measured after 5 days of withdrawal relative to 5BVdU/IFN-alpha-treated cells. It counts as functional, organism-based.
Data set [20] relates to Human alphaherpesvirus 1. Briefly: Induction of sodium butyrate-induced reactivation of HSV1 KOS ATCC VR1493 infected in human iPSC cells assessed as decrease in EGFP/RFP MFI at 10 uM measured after 5 days of withdrawal in presence of IFN-alpha relative to 5BVdU/IFN-alpha-treated cells. Format: functional, organism-based.
Data set [21] relates to Human alphaherpesvirus 1. Briefly: Antiviral activity against HSV1 KOS ATCC VR1493 infected in human iPSC cells assessed as reduction in expression of ICP4 at 10 uM measured 24 hrs post infection by western blot analysis. It counts as functional, organism-based.
In data set [22] the test system is Human alphaherpesvirus 1. Description: Antiviral activity against HSV1 KOS ATCC VR1493 infected in human iPSC-derived neurons assessed as reduction in EGFP-positive cells treated at 2 hrs post infection measured 24 hrs post infection by flow cytometric analysis. The following applies: Human alphaherpesvirus 1, KOS ATCC VR1493, iPSC-derived neurons.
Data set [23] relates to Human alphaherpesvirus 1. Briefly: Antiviral activity against HSV1 KOS ATCC VR1493 infected in African green monkey Vero cells assessed as viral titre at 50 uM treated at 2 hrs post infection measured 48 hrs post infection by […] relative to control. It counts as functional.
In data set [24] the test system is Human alphaherpesvirus 1. Briefly: Antiviral activity against HSV1 KOS ATCC VR1493 infected in human iPSC cells assessed as viral DNA replication at 50 uM measured 24 hrs post infection by FISH analysis. Format: functional, organism-based. In a few lines: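 iPSC-derived neurons were infected with engineered HSV-1 at MOI 0.3 and given drug 2 hpi. Viral DNA replication was scored by fluorescent in situ hybridization with an HSV-1 DNA probe, counting hybridizing signals.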

For data set [25], the system named is Human alphaherpesvirus 1. Briefly: Antiviral activity against HSV1 KOS ATCC VR1493 infected in human iPSC cells assessed as reduction in expression of ICP4 gene at 50 uM measured 24 hrs post infection by RT-qPCR analysis. It counts as functional, organism-based. In a few lines:
(§3)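 Human iPSC-derived neurons were infected with engineered HSV-1 at MOI 0.3 and treated 2 hpi (DMSO vehicle). RNA was taken 24 hpi, and viral ICP4 and viral DNA polymerase transcripts were quantified by RT-qPCR relative to infected untreated cells.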

Data set [26] relates to Human alphaherpesvirus 1. Description: Antiviral activity against HSV1 KOS ATCC VR1493 infected in human iPSC cells assessed as reduction in expression of DNA polymerase gene at 50 uM measured 24 hrs post infection by RT-qPCR analysis. Format: functional, organism-based. In a few lines: as §3
The subject of data set [27] is Human alphaherpesvirus 1. Description: Antiviral activity against HSV1 KOS ATCC VR1493 infected in human iPSC cells assessed as reduction in expression of ICP4 at 50 uM measured 24 hrs post infection by western blot analysis. Format: functional, organism-based.

Structures are written as SMILES. Active and inactive are the calls of the source. The calls are words filed in the database; no cut-off is given here. Bounds are passed on as bounds.

For `O=C1N[C@@H]2C(=C[C@H](O)[C@@H](O)[C@H]2O)c2cc3c(c(O)c21)OCO3` [NARCICLASINE], the “fold change (FC)” value in data set [1] came out at 10.6; in data set [3] it was 69. For the same molecule, the result in [2], in data set [4] and in data set [5] was Active.

In the case of `O=C1N[C@H]2[C@H](O)[C@@H](O)[C@@H](O)C[C@@H]2c2cc3c(cc21)OCO3`, the outcome in data set [1], in [2] and in data set [5] was inactive.

With `O=C1N[C@H]2[C@H](O)[C@H](O)[C@@H](O)C[C@@H]2c2cc3c(cc21)OCO3`, the “fold change (FC)” value in data set [1] is on record as 19.6; in data set [3] it was 28; in [6], above 1800; in data set [10], 220; in [13], 2.9; in [14], 2.1. Also, the “fold change (FC)” value is 1.6 in [15] and 2.5 in [16]. Moreover, the result in data set [2], in data set [4], in data set [5], in data set [7], in data set [8] and in [17] was Active. Further, the result in [18], in [19], in data set [20] and in data set [21] was Active. Besides, the Activity result in data set [9] and in data set [12] was “Non-toxic” in each case. Besides, the 50% effective concentration (EC50) in [11] was 150 nM; in data set [22] it was 100 nM.

For the molecule `COC(=O)N[C@H]1C(=O)C[C@@H](O)C[C@@H]1c1ccc2c(c1)OCO2`, the result in data set [1], in data set [2] and in [5] was inactive.

Consider `O=C1N[C@H]2[C@H](O)[C@H](O)[C@@H](O)[C@H](O)[C@@H]2c2cc3c(c(O)c21)OCO3` [PANCRATISTATIN], for which the “fold change (FC)” value in [1] is given as 8.3; in data set [3] it was 62. Also, the result in [2], in data set [4] and in data set [5] was Active.

Take `O=C1N[C@H]2[C@H](O)C[C@@H](O)C[C@@H]2c2cc3c(cc21)OCO3`: the outcome in data set [1], in data set [2] and in [5] was inactive.

`Nc1nc2c(ncn2COCCO)c(=O)[nH]1` [ACYCLOVIR]: the Activity in [23] is 33.3 PFU/ml; in data set [9] it was “Non-toxic”; in [12], “Non-toxic”. The result in data set [24], in [25], in data set [26] and in data set [27] was Active. For the same molecule, the EC50 in [22] is 70 nM.
